Most compounds without a hit are left out; they make up all but 1.8% or so of the library.
Hck-Nef inh: human Hck-Nef kinase inhibition; P08631; Recombinant Hck-YEEI plus Nef, Z-Lyte FRET kinase assay; inhibition, % at 20 µM; hit rate 0.68% among 220,000; AID 463187;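 active means Hck-Nef kinase inhibition above about 50%, limit read from the data; inactive means inhibition below that limit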;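 further: 0% = DMSO with Hck plus Nef and 100% = Hck alone without Nef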
Runt-CBFb FRET: Runt domain-CBFb interaction inhibition | inhibition, % at 20 µM | Cerulean-Runt/Venus-CBFb FRET ratio 530/480, 1 h | hit rate 0.46% among 220,000 | AID 1496 | Q01196+Q13951;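 active means inhibition over about 50% at 20 µM in the single-dose screen, limit read from the data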;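 further: 0% = DMSO wells and 100% = excess unlabeled CBFb competitor control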
Target sequence (Q01196 whole entry, looked up, the tested form may be a part): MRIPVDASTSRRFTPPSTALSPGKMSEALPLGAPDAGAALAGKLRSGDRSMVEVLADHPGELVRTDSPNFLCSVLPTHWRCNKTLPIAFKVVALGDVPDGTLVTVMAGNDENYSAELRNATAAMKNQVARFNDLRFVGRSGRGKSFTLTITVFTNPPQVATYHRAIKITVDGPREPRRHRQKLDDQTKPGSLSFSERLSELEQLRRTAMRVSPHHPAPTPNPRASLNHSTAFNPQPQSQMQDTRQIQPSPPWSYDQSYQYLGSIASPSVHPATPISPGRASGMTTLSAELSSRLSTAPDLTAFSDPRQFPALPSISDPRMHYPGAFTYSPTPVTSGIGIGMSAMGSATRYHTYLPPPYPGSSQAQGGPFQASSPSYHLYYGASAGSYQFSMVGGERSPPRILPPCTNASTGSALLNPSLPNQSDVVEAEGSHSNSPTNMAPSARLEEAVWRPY
Target sequence (Q13951 whole entry, looked up, the tested form may be a part): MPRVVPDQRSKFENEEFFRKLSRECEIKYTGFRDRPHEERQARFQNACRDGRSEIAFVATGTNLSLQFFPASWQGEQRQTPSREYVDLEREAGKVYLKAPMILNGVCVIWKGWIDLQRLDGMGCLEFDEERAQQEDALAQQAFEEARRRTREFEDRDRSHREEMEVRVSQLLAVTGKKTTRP
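Assay system: Cerulean-tagged RUNX1 Runt domain (FRET donor) fusion protein / Amount: 100 nM each of Venus-CBFb and Cerulean-Runt domain / Medium: Tris buffer pH 7.5 with salts and BSA / Also added: Venus-CBFb 100 nM / Schedule: 1 h complex formation plus 1 h compound treatment, room temperature / Signal: FRET fluorescence / Read-out: loss of energy transfer signal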
Runt-SMMHC FRET: inhibitors of human RUNX1 Runt domain binding to CBFb-SMMHC; Cerulean-Runt/Venus-CBFb-SMMHC FRET ratio 530/480, 1 h; AID 1434; hit rate 0.74% among 220,000; inhibition, % at 20 µM;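 active means mean inhibition across duplicate retests at 20 µM reaching about 50%, limit read from the data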;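 further: 0% = DMSO wells and 100% = wells with excess untagged CBFb-SMMHC; inhibitors lower the FRET ratio by blocking Runt binding to CBFb-SMMHC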
RanGTP-Imp inh: disruptors of Ran-importin-beta complex formation – biochemical, FRET, CFP-Ran, YFP-importin-beta, homogeneous, primary screen; cell-free CFP-Ran/YFP-importin-beta FRET ratio; AID 2216; hit rate 1.1% among 300,000; inhibition, % (no concentration beside the values);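 active means more than half of the replicate wells show a fall in the fluorescence ratio signal beyond about 16%, limit read from the data, passing the limit was not always enough; inconclusive means exactly half of the replicate wells pass the set limit; inactive means fewer than half of replicates pass the limit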;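 further: 0% = DMSO wells and 100% = Ran loaded with GDP instead of GTP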
YIC counter: counter-screen: alters YIC FRET probe signal; hit rate 40% among 1,000; Purified YIC probe, intramolecular FRET ratio YFP/CFP; AID 435026; IC50, µM; shares compounds with RanGTP-Imp inh;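 active means fitted half-maximal inhibitory concentration no more than tenfold above the top dose tested; inconclusive means flat fit with 30 to 70% activity, or poor fit; inactive means half-maximal concentration beyond tenfold above the top dose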
Numbers without * were called inactive; i = inactive; ? = inconclusive; . = not tested or not shown.

SMILES	Hck-Nef inh	Runt-CBFb FRET	Runt-SMMHC FRET	RanGTP-Imp inh	YIC counter
CCOC(=O)C1=C(N)Oc2ccc3ccccc3c2C1c1ccc(O)c(OC)c1 (configuration not stated)	.	.	.	29*	>50
COCCNC(=O)/C(C#N)=C/c1cn(CC(=O)NCc2ccco2)c2ccccc12	-5	-19	4	27*	44*
O=C(O)c1ccc2c(c1)C(=O)/C(=C/c1ccccc1)C2=O	19	-1	-10	1	.
Cc1ccc(NC(=O)Nc2cc(C(F)(F)F)c[nH]c2=O)cc1	.	.	.	-2	.
COc1ccc2c3c([nH]c2c1)C1CC2C(CC(O)C(OC)C2C(=O)O)CN1CC3 (configuration not stated)	11	-1	-8	28*	.
Cc1ccc2nc(N3CCN(C(=O)c4ccc(F)cc4)CC3)c(C#N)cc2c1	.	.	.	22*	25*
Cc1ccc2nc3c(cc(C#N)c(=N)n3CCCN3CCOCC3)c(=O)n2c1	12	.	.	.	.
Cc1cccc(NC(=S)N2CCCCC2c2cccnc2)c1C (configuration not stated)	-2	1	-1	3	.
O=C(CN(C(=O)CNC(=O)c1cccs1)c1ccc(F)cc1)NC1CCCCC1	.	.	.	5	.
CCOC(=O)c1[nH]c(C)c(C(=O)N(C)Cc2ccccc2)c1C	0	6	1	25*	>50
COc1ccc(C2C(C#N)=C(N)Oc3cc4c(cc32)OCO4)cc1 (configuration not stated)	4	13	10	25*	>50
CNc1cc(F)nc(F)n1	20	14	36	27*	22*
CCC(=O)Nc1nc2ccc3sc(C)nc3c2s1	19	2	-5	-1	.
C=CCNC(=O)C(=O)N/N=C/c1ccco1	-1	0	1	2	.
CC(O)CNc1nc2ccccc2n1CC(=O)NC12CC3CC(CC(C3)C1)C2 (configuration not stated)	26	-3	1	22*	>50
O=C(O)c1ccc(Nc2nc(-c3ccccc3)nc3ccccc23)cc1	.	.	.	-1	.
CN(C)c1cccc(C(=O)Nc2nnc(Cc3ccccc3)s2)c1	.	.	.	9	.
CC(=O)c1ccc(-c2cccs2)s1	38	78*	143*	19*	29*
COc1ccc(Cn2c(O)c(C=Nc3ccc(OC)cc3)c3ccccc3c2=O)cc1	2	-166	-25	29*	>26
CCc1cc(=O)oc2c(CN3CCN(C)CC3)c(O)c(Cl)cc12	163*	100*	91*	32*	33*
CCOC(=O)c1c(C)[nH]c(C(=O)CN2CCN(CC)CC2)c1C	13	2	-2	0	.
C=CCn1c(SCC(=O)Nc2sccc2C(N)=O)nc2ccccc2c1=O	-21	-1	0	19*	>50
CCc1nnc(NC(=O)c2c(C)nn(-c3ccccc3)c2Cl)s1	-2	-2	-1	20*	>50
Cc1ccc2cc(C#N)c(N3CCCN(S(=O)(=O)c4ccc(F)cc4)CC3)nc2c1	11	5	46	18*	25*
CCOC(=O)c1sc(NC(=O)CSc2nc(C)cc(C)n2)c(C#N)c1C	1	-4	1	21*	>50
SMILES	Hck-Nef inh	Runt-CBFb FRET	Runt-SMMHC FRET	RanGTP-Imp inh	YIC counter
Cc1ccc(C)c2nc(N3CCCC3)c(C#N)cc12	6	67*	94*	51*	1.2*
CC(C)(C)CN1CCC(n2nccc2NC(=O)c2ccccc2Cl)CC1	.	.	.	20*	>50
CCOC(=O)C1(CCCc2ccccc2)CCN(S(C)(=O)=O)CC1	.	.	.	4	.
O=C(c1ccco1)c1cc2c(ccc3ccccc32)oc1=O	-1	19	30	24*	21*
Cc1cccc(NC(=O)c2cc(S(=O)(=O)N(C)c3ccc(F)cc3)ccc2Cl)n1	.	.	.	20*	>50
Cc1ccc(-c2nc(CSCC(=O)N3CCN(c4ccccn4)CC3)c(C)o2)cc1	6	2	0	-1	.
CCCN(CCC)CCCNC(=O)c1cn(-c2ccc(OC)cc2)c(=O)c2ccccc12	.	.	.	2	.
CCOc1cccc(C(=O)NNC(=O)C2C3C=CC(C3)C2C(=O)O)c1 (configuration not stated)	.	.	.	3	.
COc1ccc(-c2c(NC(=O)c3ccco3)oc3ccccc3c2=O)cc1OC	.	.	.	4	.
CN(C)C=NC(=O)c1cc(C(=O)c2ccc(C(C)(C)C)cc2)c[nH]1	-8	0	2	27*	>50
C=CCN1C(=O)c2ccc(C(=O)N(CC(C)C)c3c(N)n(CCCC)c(=O)[nH]c3=O)cc2C1=O	.	.	.	1	.
O=C(O)c1ccc(N/N=C/c2ccncc2)cc1	.	.	.	4	.
COc1ccc(C(=O)N(C)CC2CCN(CCc3cccc(C(F)(F)F)c3)CC2)cc1C	.	.	.	-3	.
Cc1ccc(N(C)S(=O)(=O)c2csc(C(N)=O)c2)cc1C	.	.	.	-2	.
COc1ccc(Cl)cc1S(=O)(=O)Nc1noc2ccccc12	.	.	.	16*	>50
O=C1OCc2cccc([N+](=O)[O-])c21	0	1	5	-5	.
O=C(Nc1ccccn1)c1ccc2ccccc2c1O	.	.	.	-2	.
c1cncc(Nc2c3ccccc3nc3ccccc23)c1	.	.	.	34*	>50
COc1ccccc1NC(=O)CN1CCN(CC(=O)Nc2ccc(C)c(F)c2)CC1	.	.	.	27*	>50
CN(C)S(=O)(=O)c1ccc(-n2cccc2)cc1	30	-1	-4	0	.
CCOC(=O)c1c(NC(=O)Nc2ccc(F)cc2)sc2c1CCN(C)C2	6	16	15	20*	>50
COc1ccc(-n2c(N)c(C(=O)NCc3ccco3)c3nc4ccccc4nc32)c(OC)c1	35	40	95*	33*	19*
Cc1ccc(C2C(C#N)=C(N)N(c3cccnc3)C3=C2C(=O)CCC3)c(C)c1 (configuration not stated)	24	4	-1	30*	>50
COC(=O)c1cccnc1NC(=S)NNC(=O)c1ccccc1	2	3	0	27*	>50
CCOc1ccc(NC(=O)CN(C)C(=O)C2CC(=O)N(CCc3ccccc3)C2)cc1OCC (configuration not stated)	.	.	.	7	.
SMILES	Hck-Nef inh	Runt-CBFb FRET	Runt-SMMHC FRET	RanGTP-Imp inh	YIC counter
Cc1ccc(C(=O)OCC(=O)c2c[nH]c3ccccc23)cc1S(=O)(=O)N1CCCCC1	0	0	0	1	.
COc1ccc(Cl)c(OC)c1C(=O)NC(=O)Nc1c(F)cc(F)cc1F	12	0	-1	3	.
O=C(CSc1n[nH]c(Cc2ccccc2)n1)Nc1ccccc1Br	.	.	.	-2	.
Cc1ccccc1-n1c(=O)cc(N2CCC3(CC2)OCCO3)[nH]c1=O	6	-1	1	33*	>50
CCCn1nc(C(=O)Nc2nc3ccccc3[nH]2)c2ccccc2c1=O	-1	-5	3	0	.
CCCC(C)NC(=O)c1cc(C(=O)OC)cc([N+](=O)[O-])c1 (configuration not stated)	-2	-2	2	0	.
CC1(C)CNC(=O)C=C(c2ccccc2)C1	2	0	2	23*	>50
CN(CCOc1ccccc1)CC(=O)Nc1ccc(Cl)cc1[N+](=O)[O-]	12	-3	-99	35*	>50

Screening results deposited in PubChem BioAssay by several laboratories.
